# Compounds with a hit are over-represented: about 2.7% of the library has one in this group of screens.
# ABCG2 inh = human ABCG2 inhibition, ABCB1 as counter-screen; Q9UNQ0; IgMXP3 cells, JC-1 efflux, flow cytometry; actives 0.1% (n = 190,000); inhibition, % at 6.6 µM; AID 1325;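 active = inhibition above 80%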
#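 Measure – % inhibition of efflux relative to nicardipine and DMSO · Test system – ABCG2 IgMXP3 and barcoded ABCB1 CCRF-Adr cell mix · Control set – nicardipine as high control, DMSO as low control · Compound – one concentration, 6.6 µM final · Signal – flow cytometry of retained JC-1 fluorescence · Timing – 10 min exposure at 25 °C with rotation, no wash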
# ABCB1 inh = blocks JC-1 efflux by human ABCB1 transporter. P08183. CCRF-Adr cells, flow cytometry. inhibition, % at 6.6 µM. actives 0.067% (n = 190,000); in the data active = inhibition above about 40%;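 also: higher value means more JC-1 retained so stronger ABCB1 efflux block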
# DTT redox prof = compounds producing H2O2 with reducing agent – biochemical, NIH compound library profiling, artefact control for MLSCN library redox annotation, primary screen; AID 878; DTT-dependent redox cycling H2O2, phenol red/HRP absorbance; 100% = 100 µM peroxide control, 0% = buffer; actives 0.03% (n = 200,000); activation, % at 10 µM;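 active = activation of at least 50% relative to the plate's high and low controls in the primary single-dose screen; inactive = activation below 50%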;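 also: compound incubated with DTT at 0.8 mM final as the reducing agent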
# FLuc stim CS = affects firefly luciferase, flagging false hits in luciferase stimulation screens; activation factor at 10 µM; P08659; AID 1027; 200,000 tested, under 10 active; ATPlite luciferase biochemical, luminescence, 10 min; 0 = ATP-free wells, 1 = DMSO control;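 active = luciferase activation factor, scaled between plate controls, of at least 2 with compound at 10 µM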
#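 test system = cell-free luciferase reagent | medium = PBS as buffer for the ATP substrate | dosing = test compounds dosed from 2 mM stocks in 100% DMSO | incubation = 10 min at ambient temperature | detection = luminescence measurement of luciferase light output | benchmarks = low control with PBS replacing ATP, high control enzyme plus ATP without compound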
# FLuc inhib CS = counter-screen for luciferase assay inhibitors: firefly luciferase inhibition; ATPLite firefly luciferase biochemical luminescence, 10 min; P08659; AID 1006; actives 1.5% (n = 200,000); inhibition, % at 10 µM;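 active = inhibition above about 50% when tested at 10 µM, limit read from the data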
# Measles CPE = protection of cells from measles virus; actives 1.5% (n = 140,000); Measles virus-infected cells, CPE protection, absorbance; AID 841; protection (pct of control), % at 4 µM; in the data active = protection mostly above about 24%, no sharp cut-off; inactive = mostly below about 26%
# Hits are given with their value; – = inactive; · = no result shown.
SMILES,ABCG2 inh,ABCB1 inh,DTT redox prof,FLuc stim CS,FLuc inhib CS,Measles CPE
Cn1c(=O)[nH]c(NC2CCCCC2)c([N+](=O)[O-])c1=O,–,–,–,–,–,–
Cc1ccccc1N=CC1=C(O)c2ccccc2C1=O,–,–,–,–,96.1,·
CCOC(=O)c1oc2nc(CC(C)C)c3c(c2c1N)CCC3,–,–,–,–,–,–
COc1ccc(C)cc1Nc1cc(C)nc2ncnn12,–,–,–,–,–,–
O=c1c2c(nc3cc(-c4ccc(F)cc4)[nH]n13)CCC2,–,–,–,–,51.0,–
CCN(CC)S(=O)(=O)c1ccc(/C=C/C(=O)OCC(=O)N(C)C)cc1,–,–,–,–,–,·
CCCCCc1c(C)nc(NCc2ccccc2)[nH]c1=O,–,–,–,–,–,37
COC(=O)c1cc(NC(=O)c2cccc([N+](=O)[O-])c2C)ccc1Cl,–,–,–,–,–,·
Cc1ccc(C(=O)OCC(=O)c2cc(C)n(CC3CCCO3)c2C)cc1 (configuration not stated),–,–,–,–,–,·
O=C(CN1C2=NCCN2c2ccccc21)c1ccc(Br)s1,–,–,–,–,–,–
CCOc1ccc(NC(=O)c2ccc(N)cc2)cc1,–,–,–,–,70.7,–
CCOc1ccc(C(=O)NC(Cc2ccccc2)C(=O)OC)cc1 (configuration not stated),–,–,–,–,53.3,–
O=C(O)/C=C1\NC(=O)c2ccccc21,–,–,–,–,–,–
Cc1cc(C)nc(N2CCCC(C(=O)NCCc3ccccc3F)C2)n1 (configuration not stated),–,–,–,–,–,43
O=C(/C=C\Nc1ccccn1)c1ccccc1,–,–,–,–,88.7,–
CC(C)c1ccccc1NC(=S)NN(Cc1ccccc1)c1ccccc1,–,–,–,–,–,–
Cc1cc(S(=O)(=O)NC2CCCCC2)ccc1-n1cnnn1,–,–,–,–,–,·
Cc1c(NC(=O)CSc2ncccn2)c(=O)n(-c2ccccc2)n1C,–,–,–,–,–,·
CCOC(=O)C(Cc1ccccc1)c1ccnc2ncnn12 (configuration not stated),–,–,–,–,–,·
CN=C1S/C(=C\c2cc(C)n(-c3ccccc3F)c2C)C(=O)N1C,–,–,–,–,82,–
Cc1nc(Nc2ccccc2)[nH]c(=O)c1CCC(C)C,–,–,–,–,–,–
COCCCNC(=O)c1ccc([N+](=O)[O-])c(Cl)c1,–,–,–,–,–,36.0
O=C(NC1CCCCC1)C(c1ccccn1)N(C(=O)c1csnn1)C1CCCCC1 (configuration not stated),–,–,–,–,–,·
CCOC(=O)C1CCN(C(c2cccnc2)c2c(NC(=O)c3ccco3)sc(C)c2C)CC1 (configuration not stated),–,–,–,–,–,67
Cc1cccc(C(C)Nc2ccc([N+](=O)[O-])cn2)c1 (configuration not stated),–,–,–,–,–,43
SMILES,ABCG2 inh,ABCB1 inh,DTT redox prof,FLuc stim CS,FLuc inhib CS,Measles CPE
O=C(Nc1ccn(Cc2ccccc2)n1)c1ccc2c(c1)OCO2,–,–,–,–,57.7,·
Cc1ccc(-c2nc3cc(C)ccc3o2)cc1,–,–,–,–,92.2,56.3
Cc1cccc(NC(=S)NNC(=O)c2ccc3c(c2)OCO3)c1,–,–,–,–,79.1,–
Cc1cc(OCc2nnc(SC(C)C(=O)O)n2Cc2ccccc2)ccc1Cl (configuration not stated),–,–,–,–,–,·
Cc1cc(NC(=O)c2cccc([N+](=O)[O-])c2)n(-c2ccccc2)n1,–,–,–,–,–,–
COc1cc(CNc2ccc(C(=O)O)cc2)cc(Br)c1OCC(=O)NC(C)(C)C,–,–,–,–,–,35.5
CC[N+]1(C)CC2CCC(C)(C1)C2(C)C (configuration not stated),–,–,–,–,–,·
O=C(CCc1ccccc1)Nc1ccc(NC(=O)c2ccco2)nc1,–,–,–,–,–,25

# Screens (PubChem BioAssay)
